# Screening results: PubChem, several laboratories
# PKA-R1A act – activators of PKA-R1A holoenzyme, primary screen, biochemical, fluorescence polarization, Cy5-IP20, bovine R1A, mouse PKAc; cAMP-dependent protein kinase type I-alpha regulatory subunit (Bos taurus) + …; PKA-R1A dissociation; scaled: DMSO 0%, 113 µM cGMP 100%; activation, % at 11.4 µM; actives 0.083% (n = 340,000); AID 504707, 2011;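 active means percent activation above the mean of all tested compounds plus 3 SD, cut at about 19% in these data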;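 further: higher means more PKAc released from R1A so a rise in polarization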
# PKA-R2B act – activators of PKA-R2B holoenzyme, primary screen, biochemical, fluorescence polarization, Cy5-IP20, human; cAMP-dependent protein kinase catalytic subunit beta (Homo sapiens) + cAMP-dependent …; PKA-R2B holoenzyme dissociation; R2B truncated from residue 108, S112A mutant; 0% DMSO only, 100% 113 µM cGMP; activation, % at 11.4 µM; actives 0.079% (n = 340,000); AID 504700, 2011;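 active means activation above a cutoff set at the mean over all compounds plus 3 SD, cut at about 18% in these data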;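 further: higher means more holoenzyme dissociation and a rise in polarization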
# Target sequence (P31323 whole entry, looked up, other chains not shown, the tested form may be a part): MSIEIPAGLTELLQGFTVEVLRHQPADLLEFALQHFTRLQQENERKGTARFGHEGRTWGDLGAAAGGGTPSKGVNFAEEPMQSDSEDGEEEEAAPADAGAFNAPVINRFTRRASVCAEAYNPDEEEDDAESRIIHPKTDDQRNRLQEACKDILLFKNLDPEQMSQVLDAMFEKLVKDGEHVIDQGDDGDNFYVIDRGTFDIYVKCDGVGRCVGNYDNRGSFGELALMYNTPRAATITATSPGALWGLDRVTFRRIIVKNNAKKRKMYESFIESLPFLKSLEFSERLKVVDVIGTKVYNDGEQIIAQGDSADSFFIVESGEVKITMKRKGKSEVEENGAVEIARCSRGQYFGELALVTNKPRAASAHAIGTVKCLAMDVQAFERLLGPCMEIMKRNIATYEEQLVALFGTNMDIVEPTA
# dFosB act-1 – activators of delta FosB homodimer, primary screen, biochemical, fluorescence polarization, TAMRA-CDK5 oligo, single point | Protein FosB (Mus musculus), P13346 | purified delta FosB; percent of positive-control signal above neutral wells | activation, % at 25 µM | actives 0.99% (n = 340,000) | AID 493131, 2011;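 active means mean activation above about 17%, with every replicate also reaching it, limit read from the data, passing the limit was not always enough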
# CAL PDZ FP-1 – CAL PDZ peptide-binding inhibitors, primary screen, biochemical, fluorescence polarization, Cer-tagged CAL PDZ, HTS | inhibition, % at 20 µM | AID 504414, 2011 | purified CAL PDZ, TMR-peptide fluorescence polarization, 1 h | actives 0.02% (n = 330,000) | Golgi-associated PDZ and coiled-coil motif-containing protein (Homo sapiens), Q9HD26;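 active means highest replicate inhibition of at least 40%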
#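 material = purified tagged CAL PDZ domain construct (CerCALP) | compound dosing = 20 µM, one dose | times = 1 h at RT | measured by = fluorescence polarization from S- and P-plane intensities, G-factor corrected | read-out = inhibition from polarization loss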
# NTR1 agonist – agonists of human NTR1, primary screen, imaging, U2OS cells, beta-arrestin-GFP, high content; NTR1-U2OS beta-arrestin-GFP spot imaging, agonist mode; activation, % at 20 µM; actives 0.17% (n = 330,000);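 active means activation at or above 40% of the spot to cytoplasm intensity ratio, with at least 20 cells analyzed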
# CAL PDZ FP-2 – untagged CAL PDZ binding inhibitors, primary screen, biochemical, fluorescence polarization, HTS; Golgi-associated PDZ and coiled-coil motif-containing protein (Homo sapiens), Q9HD26; purified CAL PDZ, TMR-peptide fluorescence polarization, 1 h; inhibition, % at 24.9 µM; actives 0.92% (n = 300,000); AID 602252, 2012;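 active means mean inhibition of at least 30% with at least half of replicates also reaching 30%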
# dFosB act-2 – activators of mouse delta FosB DNA binding, confirmation, biochemical, fluorescence polarization, TAMRA-CDK5 oligo, cherry-picked samples | shares compounds with dFosB act-1 | purified delta FosB; normalised: neutral wells 0, positive control 100 | activation, % at 24.9 µM | 2,400 tested, under 10 active | AID 588690, 2011;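 active means highest replicate activation at or above 34% and every replicate reaching that threshold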;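 further: higher polarization means more probe DNA bound by delta FosB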
# A number is an active result; n = inactive; u = inconclusive; x = no result given. Rows were chosen to be rich in hits. Some 2% of all compounds tested hit in one or more screens of this group.
SMILES,PKA-R1A act,PKA-R2B act,dFosB act-1,CAL PDZ FP-1,NTR1 agonist,CAL PDZ FP-2,dFosB act-2
CCOC(=O)Nc1nc(C)c(C(=O)c2ccc(Cl)cc2)s1,n,n,n,x,n,n,x
CCNC(=O)N(C)C[C@H]1N[C@@](Cc2ccccc2)(C(=O)OC)[C@H]2C(=O)N(C)C(=O)[C@@H]12,n,n,n,n,n,n,x
Cc1ccc(NC(=O)Cn2c(=O)n(CCCCC(=O)NCc3ccco3)c(=O)c3ccccc32)cc1,n,n,31,n,n,x,n
COc1cccc(NC(=O)CN2CCc3ccccc3C2)c1,n,n,n,n,n,x,x
C#CCOCCOCCOCCNc1nc(N2CCN(C(=O)[C@H](CCCN=C(N)N)n3cc(C(N)[C@@H](C)CC)nn3)CC2)nc(N2CCN(C(=O)[C@H](CCCCN)n3cc([C@@H](N)[C@H](C)CC)nn3)CC2)n1 (some centres undefined),n,n,36,n,n,n,n
O=C(Cn1nnc(-c2ccc(CN3CCOCC3)cc2)n1)Nc1nc(-c2ccccc2)cs1,n,n,25,n,n,n,n
COC(=O)c1ccc(Nc2ncnc3c2cnn3-c2cccc(C)c2)cc1,n,n,45,n,n,x,n
CCOCc1c(C(=O)Nc2ccc(OC)nc2)oc2ccccc12,n,n,n,n,n,n,x
COc1ccc(Cn2c(CCC(=O)Nc3ccccc3)nc3cccnc32)cc1,n,n,n,n,n,n,x
COc1cccc(-c2cc(C(=O)Nc3cccnc3Cl)no2)c1,n,n,31,n,n,n,n
OCC1(Cc2ccc(Cl)cc2)CCN(Cc2ccc3nsnc3c2)CC1,n,n,n,n,n,n,x
COc1ccc(CCC(=O)Nc2ccc(-c3noc(-c4ccc(OC)c(OC)c4)n3)cc2)cc1,n,n,28.6,n,n,n,n
COc1ccc(C(=O)Nc2ccc(C(=O)NCCc3ccc(OC)c(OC)c3)cc2)cc1,n,n,41.1,n,n,n,n
CCOC(=O)C1=C(C)NC(C)=C(C(=O)OCC)C1/C=C/c1ccccc1OC,n,n,n,n,n,n,x
Cc1ccc(S(=O)(=O)N2C[C@H]3[C@H]4C(=O)N(c5ccccc5)C(=O)[C@H]4C[C@H](OC(=O)NCc4ccccc4)[C@@]3(O)C2)cc1,n,n,x,x,x,x,x
CN(C)S(=O)(=O)NCC1CCCN(Cc2cc3ccccc3s2)C1 (centres undefined),n,n,n,n,x,n,x
CN(C(=O)COC(=O)c1ccccc1OCc1ccc(Cl)cc1)c1c(N)n(Cc2ccccc2)c(=O)[nH]c1=O,n,n,34,n,n,n,n
C[C@H]1CCC(=O)N([C@H](CSc2ccc(Br)cc2)Cc2ccccc2)CC1,n,n,n,n,n,n,x
C[C@@H]1CN([C@H](C)CO)C(=O)CCCn2nncc2CO[C@H]1CN(C)Cc1ccc2c(c1)OCCO2,n,n,x,x,x,x,x
COc1ccc(CNS(=O)(=O)c2ccc(S(=O)(=O)N3CCCCC3)cc2)cc1,n,n,41,n,n,n,n
CCn1c(C)c(C2=CCN(S(=O)(=O)c3ccccc3)CC2)c2ccccc21,n,n,31,n,n,n,n
O=C(O)COc1ccc(NC(=O)c2ccc(NC(=O)c3ccco3)cc2)cc1,n,n,n,n,n,n,x
CCOc1ccc(-c2c(C(=O)N/N=C/c3cccc(Br)c3)nnn2-c2nonc2N)cc1,n,n,55,n,n,n,n
O=C(CSc1nc2ccc(Cl)cc2[nH]1)NC1CCCc2ccccc21 (centres undefined),n,n,19,n,n,n,n
COc1ccccc1C=NN=C(N)C(N)=NN=Cc1ccccc1OC,n,n,69.5,n,x,n,u
SMILES,PKA-R1A act,PKA-R2B act,dFosB act-1,CAL PDZ FP-1,NTR1 agonist,CAL PDZ FP-2,dFosB act-2
Cc1sc2ncnc(N3CCN(S(=O)(=O)c4ccccc4)CC3)c2c1C,n,n,n,n,n,n,x
COc1ccc(C(=O)NC(=S)Nc2ccc3oc(=O)ccc3c2)cc1,n,n,n,n,n,n,x
COc1cc(F)cc(-c2ccc3c(c2)c(C#Cc2ccsc2)c(-c2cc(OC)cc(OC)c2)n3C)c1,n,n,n,n,n,n,x
Cn1nc(C(=O)Nc2cccc(Cl)c2)cc1C(=O)Nc1cccc(Cl)c1,n,n,33,n,n,n,n
Cc1cc(Br)ccc1Nc1nc(N)nc(N)c1N=O,n,n,n,n,x,n,x
O=C(/C=C/c1ccc(Cl)cc1Cl)c1nc2ccccc2[nH]1,n,n,40,n,n,n,n
COc1ccc(-c2cn(Cc3ccc(C(=O)c4ccccc4)cc3)nn2)cc1,x,x,x,x,n,x,x
Cc1ccc(CNS(=O)(=O)c2ccc(Cl)s2)cc1,n,n,x,x,x,x,x
CC1Sc2ccc(S(=O)(=O)CCC(=O)N(C)Cc3ccccc3)cc2NC1=O (centres undefined),n,n,n,n,n,x,x
Cn1nc(C(=O)Nc2ccc(Cl)cc2)cc1C(=O)Nc1ccc(Cl)cc1,n,n,n,n,n,n,x
O=C(c1ccc(Cn2c(=S)[nH]c3cc4c(cc3c2=O)OCO4)cc1)N1CCN(c2ncccn2)CC1,x,x,x,x,n,x,x
Cc1ccc(NC(=O)CSc2nc3nc(C)c(Br)cc3[nH]2)cc1F,n,n,57,n,n,n,n
COc1ccc(C(=O)Nc2ccc(NC(=O)c3ccco3)cc2)cc1,n,n,51,n,n,x,n
CCN(CC)S(=O)(=O)c1cc(C(=O)OCC(=O)c2ccc3c(c2)NC(=O)CO3)ccc1F,n,n,20,n,n,x,n
